Only some compounds are listed: those with a hit (about 2.3% of all), similar ones and a draw of the others.
CHT inh: inhibitors of human choline transporter CHT. High affinity choline transporter 1 (Homo sapiens), Q9GZV3. CHT-expressing cells, membrane potential dye, choline response; stronger effect = lower value. B-score at 10 µM. actives 0.86% (n = 310,000);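 active = B-score over 3 SD under the library average, and starting fluorescence ratio not unusually high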;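 note: choline stimulus applied at its EC90 after an EC20 pre-addition; B-score computed on integrated fluorescence ratio after choline addition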
Target sequence (Q9GZV3 whole entry, looked up): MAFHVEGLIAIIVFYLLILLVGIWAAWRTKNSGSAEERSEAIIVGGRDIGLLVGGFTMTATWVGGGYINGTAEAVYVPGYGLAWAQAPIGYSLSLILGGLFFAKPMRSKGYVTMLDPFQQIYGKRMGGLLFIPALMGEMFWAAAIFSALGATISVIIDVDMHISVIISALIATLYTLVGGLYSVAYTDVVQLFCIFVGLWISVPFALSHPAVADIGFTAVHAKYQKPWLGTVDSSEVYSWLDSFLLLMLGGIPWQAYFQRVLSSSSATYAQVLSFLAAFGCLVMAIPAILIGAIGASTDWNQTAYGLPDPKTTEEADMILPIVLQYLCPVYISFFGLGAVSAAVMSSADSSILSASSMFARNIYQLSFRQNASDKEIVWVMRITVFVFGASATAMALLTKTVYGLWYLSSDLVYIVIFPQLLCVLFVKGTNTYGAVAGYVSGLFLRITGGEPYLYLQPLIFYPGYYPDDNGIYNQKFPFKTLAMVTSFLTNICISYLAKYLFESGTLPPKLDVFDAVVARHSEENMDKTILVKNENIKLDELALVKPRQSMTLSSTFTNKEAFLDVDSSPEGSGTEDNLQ
CHT allo act: CHT positive allosteric modulators, primary screen, cell-based, membrane potential dye, choline EC20 | B-score at 10 µM | actives 0.49% (n = 310,000) | High affinity choline transporter 1 (Homo sapiens), Q9GZV3 | CHT-expressing cells; stronger effect = higher value; LV-AA mutant CHT in HEK293 cells;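 active = initial fluorescence not abnormally high and integrated response B-score, plate-corrected, over 3 SD above library mean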
p-CIP stab down: p/CIP-EGFP fusion destabilizers, primary screen, fluorescence, F442A cells. Q05BA5. actives 0.01% (n = 290,000). decrease of EGFP signal, % at 10 µM. 16 h;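 active = EGFP signal decrease of at least 30% at 10 µM or well 3 SD below plate mean, unless failing retest; inactive = the rest, including hits failing retest or dose response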
Pemphigus Ab inh: inhibitors of pemphigus antibody binding to DSG3, primary screen, biochemical, bead-based, flow cytometry, scFv-GFP. binding (percent of control), % at 10 µM. DSG3-coupled beads, scFv-anti-DSG3-GFP binding; stronger effect = lower value. actives 0.48% (n = 310,000). Desmoglein-3 (Homo sapiens), P32926;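 active = binding more than 3 SD below its plate's average and above zero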;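 note: hits lower antibody fragment binding to DSG3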
GPR7 antagonist: GPR7 receptor antagonists, primary screen, cell-based, fluorescence, single concentration; actives 1.1% (n = 290,000); GPR7-expressing cells, fluorescence antagonist assay; inhibition, % at 4.4 µM; in the data active = inhibition above about 16%, passing the limit was not always enough;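 note: cells stimulated with the agonist NPW; 0% = agonist with vehicle and 100% = vehicle without agonist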
T cell HTS: modulators of CD8 T cell-vesicle binding, primary screen, mouse 2C CD8+ T cells, flow cytometry; 2C CD8+ T cell-vesicle binding; stronger effect = lower value; actives 0.068% (n = 330,000); AID 2052, 2009; response (vesicle binding), % at 7 µM;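 active = response, share of CD8 T cells binding vesicles, and their 90th percentile fluorescence all below set limits, cut at about 80% in these data, passing the limit was not always enough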;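 note: values below 100% mean blocked vesicle binding to the CD8+ T cells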
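incubation = binding step 1.5 h, 37 °C, antibody labelling 20 min, ice | test system = 2C mouse CD8+ T cells | read-out basis = percent CD8+ FL2 mean versus row control | controls = Peptide-free naked vesicles (low) and QL9 vesicles with 0.7% DMSO vehicle (high) | detection = flow cytometry of vesicle-bound cells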
CHT block conf: CHT inhibitors, confirmation, cell-based, membrane potential dye, duplicate; shares compounds with CHT inh; CHT-expressing cells, choline membrane potential dye; LV-to-AA substituted CHT, HEK293 cells; CHT activity remaining % of control (stronger effect = lower value), % at 10 µM; actives 70% (n = 2,400);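 active = choline transporter activity left, mean of duplicates at 10 µM, below buffer-only control mean minus 3 SD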;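 note: depolarization triggered by choline at its EC90 following an EC20 pre-addition; 0% = hemicholinium-3 full block and 100% = buffer-only control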
HEK293 CHT ctr: membrane potential effects in parental HEK293, counter-screen for CHT inhibitor project, cell-based, membrane potential dye; actives 4% (n = 2,400); membrane potential ratio readout (active if shifted either direction beyond buffer ±3SD; no single direction) at 10 µM; AID 493222, 2011; shares compounds with CHT inh; choline response; active = decrease or increase beyond buffer ±3SD;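 note: parental cells lack the transporter so any hit is non-specific; ratio is peak minus trough fluorescence over baseline after EC90 choline challenge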
Numbers without * were called inactive.

`CCOC(=O)c1ccc(NC(=S)NNC(=O)C2(C)CC2(Cl)Cl)cc1` (centres undefined) gave CHT inh -6.7*, CHT allo act inactive, p-CIP stab down 4, Pemphigus Ab inh 91, GPR7 antagonist -7, T cell HTS 106, CHT block conf inactive and HEK293 CHT ctr inactive.
Screening COC1CCC2(C)C(=CCC3C4CC(O)CC4(C)CCC32)C1 (centres undefined) returned Pemphigus Ab inh 98.
CCOC(=O)c1[nH]ncc1CN1CCCC(C(=O)c2ccc(C(C)(C)C)cc2)C1 (centres undefined) was read as CHT inh -8.8*, CHT allo act inactive, p-CIP stab down -13, Pemphigus Ab inh 100, GPR7 antagonist -4, T cell HTS 430, CHT block conf inactive and HEK293 CHT ctr inactive.
For Cc1ccc(CSCCNC(=O)c2ccccc2)cc1 the results were CHT inh inactive, CHT allo act inactive, p-CIP stab down -6, Pemphigus Ab inh 98, GPR7 antagonist 2 and T cell HTS 255.
For C/C(=N\NC(=O)CC(C)C)c1ccc(Cl)c(Cl)c1 the results were CHT inh inactive, CHT allo act inactive, p-CIP stab down 0, Pemphigus Ab inh 101, GPR7 antagonist 7 and T cell HTS 508.
c1ccc(Nc2nc(NCC3CCCO3)c3ccccc3n2)cc1 (centres undefined) was read as CHT inh inactive, CHT allo act inactive, p-CIP stab down 4, Pemphigus Ab inh 103, GPR7 antagonist 16 and T cell HTS 286.
COC(=O)C(C)Sc1nc2c(c(=O)[nH]c(=O)n2C)n1CCCc1ccccc1 (centres undefined) was read as CHT inh -9.3*, CHT allo act inactive, p-CIP stab down -2, Pemphigus Ab inh 101, GPR7 antagonist -16, T cell HTS 580, CHT block conf 21%* and HEK293 CHT ctr inactive.
For Cc1ccc(S(=O)(=O)N2C[C@H]3N(C(=O)OC(C)C)N(C(=O)OC(C)C)C[C@H](OC(=O)NCc4ccco4)[C@@]3(O)C2)cc1 the results were Pemphigus Ab inh 109.
Screening Cc1cc(Cl)ccc1OCCCC(=O)N1CCN(C(=O)c2ccco2)CC1 returned CHT inh -5.3*, CHT allo act inactive, p-CIP stab down -13, Pemphigus Ab inh 101, GPR7 antagonist -5, T cell HTS 271, CHT block conf 68%* and HEK293 CHT ctr inactive.
Screening O=C(COc1ccccc1)NC(=S)Nc1cccc2c(O)cccc12 returned Pemphigus Ab inh 100.
For CC12CCC(CC1O)C2C(=O)O (centres undefined) the results were Pemphigus Ab inh 107.
`CCOC(=O)c1c(N)ssc1=S` gave CHT inh -11*, CHT allo act inactive, p-CIP stab down 12, Pemphigus Ab inh 101, GPR7 antagonist -13, T cell HTS 725, CHT block conf 17%* and HEK293 CHT ctr inactive.
`COc1ccc(S(=O)(=O)c2cnc3ccc(OC)cc3c2N2CCC3(CC2)OCCO3)cc1` gave CHT inh -9.7*, CHT allo act inactive, p-CIP stab down -2, Pemphigus Ab inh 97, GPR7 antagonist -17, T cell HTS 154, CHT block conf 23%* and HEK293 CHT ctr inactive.
